# Reference: ChEMBL document CHEMBL5096173, “Anti-SARS-CoV-2 Activity of Andrographis paniculata Extract and Its Major Component Andrographolide in Human Lung Epithelial Cells and Cytotoxicity Evaluation in Major Organ Cell Representatives” (J Nat Prod, 2021)
# pIC50: −log10 of the molar value.
# Assays:
# [1] = system: SARS-CoV-2; assay: Antiviral activity against SARS CoV-2 (01/human/Jan2020/Thailand) infected in human Calu-3 cells for 2 hrs assessed as inhibition of viral replication measured after 48 hrs post infection by IFA assay; type: functional, organism-based; conditions: for pIC50: Severe acute respiratory syndrome coronavirus 2, (01/human/Jan2020/Thailand)
# [2] = Selectivity index, ratio of CC50 for human imHC to IC50 for SARS CoV-2 (01/human/Jan2020/Thailand) infected in African green monkey Vero E6 cells; type: toxicity; conditions: read-out: Ratio CC50/IC50
# [3] = Cytotoxicity against human imHC cells assessed as reduction in cell viability incubated for 48 hrs by MTT assay; type: toxicity, cell-based
# Outline: (§1)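 Cells plated at 5×10^4/well and exposed 48 h to 0–100 µM (or extract 0–100 µg/mL). MTT added at 0.5 mg/mL final for 4 h at 37 °C, formazan dissolved in DMSO, absorbance read at 570 nm. Data normalised to solvent control and CC50 fitted.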
# [4] = Selectivity index, ratio of CC50 for human Caco-2 to IC50 for SARS CoV-2 (01/human/Jan2020/Thailand) infected in African green monkey Vero E6 cells; type: toxicity; conditions: Caco-2 cells, read-out: Ratio CC50/IC50
# [5] = Selectivity index, ratio of CC50 for human HK-2 to IC50 for SARS CoV-2 (01/human/Jan2020/Thailand) infected in African green monkey Vero E6 cells; type: toxicity; conditions: HK-2 cells, read-out: Ratio CC50/IC50
# [6] = Selectivity index, ratio of CC50 for human Calu-3 to IC50 for SARS CoV-2 (01/human/Jan2020/Thailand) infected in African green monkey Vero E6 cells; type: toxicity; conditions: Calu-3 cells, read-out: Ratio CC50/IC50
# [7] = Selectivity index, ratio of CC50 for human HepG2 to IC50 for SARS CoV-2 (01/human/Jan2020/Thailand) infected in African green monkey Vero E6 cells; type: toxicity; conditions: read-out: Ratio CC50/IC50
# [8] = system: SARS-CoV-2; assay: Antiviral activity against SARS CoV-2 (01/human/Jan2020/Thailand) infected in African green monkey Vero E6 cells for 2 hrs assessed as inhibition of viral replication measured after 48 hrs post infection by IFA assay; type: functional, organism-based; conditions: Severe acute respiratory syndrome coronavirus 2, (01/human/Jan2020/Thailand), Vero C1008
# [9] = biological target: Replicase polyprotein 1ab (Severe acute respiratory syndrome coronavirus 2, UniProt P0DTD1); assay: Inhibition of C-terminal His 6 tagged SARS CoV-2 main protease transfected in Escherichia coli BL21 (DE3); design: species or system Severe acute respiratory syndrome-related coronavirus
# [10] = system: SARS-CoV-2; assay: Antiviral activity against SARS CoV-2 (01/human/Jan2020/Thailand) infected in human Calu-3 cells for 2 hrs assessed as reduction in extracellular viral RNA measured after 48 hrs post infection by qRT-PCR analysis; type: functional, organism-based; conditions: Severe acute respiratory syndrome coronavirus 2, dose 0.1-100 µg/ml, DDE = dose-dependent effect
# [11] = system: HK-2; assay: Cytotoxicity against human HK-2 cells assessed as reduction in cell viability incubated for 48 hrs by MTT assay; type: toxicity, cell-based; conditions: hk-2, 48 h; outline: as §1
# [12] = system: SARS-CoV-2; assay: Antiviral activity against SARS CoV-2 (01/human/Jan2020/Thailand) infected in African green monkey Vero E6 cells for assessed as inhibition of viral replication preincubated for 1 hr followed by viral adsorption for 2 hrs and measured after 48 hrs by hoechst staining based analysis; type: functional, organism-based; conditions: Severe acute respiratory syndrome coronavirus 2, (01/human/Jan2020/Thailand), Vero C1008
# [13] = system: SARS-CoV-2; assay: Antiviral activity against SARS CoV-2 (01/human/Jan2020/Thailand) infected in human Calu-3 cells for 2 hrs assessed as inhibition of viral replication measured after 48 hrs post infection by plague assay; type: functional, organism-based; conditions: Severe acute respiratory syndrome coronavirus 2, (01/human/Jan2020/Thailand)
# [14] = Selectivity index, ratio of CC50 for human SH-SY5Y to IC50 for SARS CoV-2 (01/human/Jan2020/Thailand) infected in African green monkey Vero E6 cells; type: toxicity; conditions: read-out: Ratio CC50/IC50
# [15] = system: SARS-CoV-2; assay: Antiviral activity against SARS CoV-2 (01/human/Jan2020/Thailand) infected in African green monkey Vero E6 cells assessed as inhibition of viral replication pre-infected with cells for 2 hrs followed by compound addition and measured after 48 hrs post infection by plague assay; type: functional, organism-based; conditions: Severe acute respiratory syndrome coronavirus 2, (01/human/Jan2020/Thailand), Vero C1008
# [16] = system: SH-SY5Y; assay: Cytotoxicity against human SH-SY5Y cells assessed as reduction in cell viability incubated for 48 hrs by MTT assay; type: functional; outline: as §1
# [17] = system: Caco-2; assay: Cytotoxicity against human Caco-2 cells assessed as reduction in cell viability incubated for 48 hrs by MTT assay; type: functional; outline: as §1
# [18] = system: HepG2; assay: Cytotoxicity against human HepG2 cells assessed as reduction in cell viability incubated for 48 hrs by MTT assay; type: functional; outline: as §1
# [19] = system: Calu-3; assay: Cytotoxicity against human Calu-3 cells assessed as reduction in cell viability incubated for 48 hrs by MTT assay; type: functional; outline: as §1
smiles,measurement,setting,value
O=C(Nc1ccc([N+](=O)[O-])cc1Cl)c1cc(Cl)ccc1O [NICLOSAMIDE],pIC50,[1],6.05
C=C1CC[C@@H]2[C@](C)(CO)[C@H](O)CC[C@@]2(C)[C@@H]1C/C=C1/C(=O)OC[C@H]1O [ANDROGRAPHOLIDE],selectivity ratio,[2],1310
same,Activity,[3],44.55 µM
same,selectivity ratio,[4],1540
same,selectivity ratio,[5],1000
same,selectivity ratio,[6],1710
same,selectivity ratio,[7],2400
same,pIC50,[8],5.18
same,pIC50,[9],4.82
same,Activity,[10],Dde
same,Activity,[11],34.11 µM
same,pIC50,[1],5.77
same,Activity,"[1]; Severe acute respiratory syndrome coronavirus 2, dose 0.1-100 µg/ml, DDE = dose-dependent effect",Dde
same,pIC50,[12],4.72
same,pIC50,[13],7.47
same,selectivity ratio,[14],388
same,pIC50,[15],6.55
same,Activity,[16],13.19 µM
same,Activity,[17],52.3 µM
same,Activity,[18],81.52 µM
same,Activity,[19],58.03 µM
CCN(CCO)CCCC(C)Nc1ccnc2cc(Cl)ccc12 (stereo unspecified) [HYDROXYCHLOROQUINE],pIC50,[1],< 4.30
CCC(CC)COC(=O)[C@H](C)N[P@](=O)(OC[C@H]1O[C@@](C#N)(c2ccc3c(N)ncnn23)[C@H](O)[C@@H]1O)Oc1ccccc1 [REMDESIVIR],pIC50,[8],5.57
same,pIC50,[1],7.37
same,pIC50,[13],7.07
same,pIC50,[15],5.58
